Compound activity as filed in PubChem BioAssay.
STAT1 act: STAT1 signaling activation | AID 932 | actives 2.6% (n = 200,000) | NIH 3T3 STAT1-luciferase reporter, IFN-gamma, luminescence; 100% = IFN-gamma alone, no compound | activation (% of control), % at 5.5 µM;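 active means activation above the screen-wide mean activation plus 3 SD, cut at about 130% in these data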;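 further: raw ratio to IFN-gamma control signal so 100% means no change and 0% no light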
FLuc inhib CS: Photinus pyralis luciferase inhibition counter-screen; ATPLite firefly luciferase biochemical luminescence, 10 min; inhibition, % at 10 µM; P08659; AID 1006; actives 1.5% (n = 200,000);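 active means inhibition above about 50% when tested at 10 µM, limit read from the data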
APP 5'UTR act: APP 5'UTR luciferase reporter activation. actives 1% (n = 190,000). activation, % at 2 µM. AID 1276. SH-SY5Y APP 5'UTR luciferase reporter, luminescence; zero percent = DMSO vehicle wells;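 active means activation above a set limit, based on mean plus 3 SD of controls, cut at about 140% in these data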
NF-kB expr up: compounds increasing NF-kB expression in human neuronal cells; actives 1.6% (n = 190,000); fold change at 12.5 µM; NF-kB reporter expression; stronger effect = higher value; AID 1239; in the data active means fold change above about 3.3
Rad51 HR inh: blocks human Rad51 in homologous recombination; inhibition, % at 10 µM; hRad51 DNA strand exchange, fluorescence dequenching; AID 1385; actives 0.085% (n = 200,000);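 active means inhibition above 40% at the single screening dose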;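 further: 0% = DMSO control wells and 100% = blanks with heterologous ssDNA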
Target sequence (Q06609 whole entry, looked up): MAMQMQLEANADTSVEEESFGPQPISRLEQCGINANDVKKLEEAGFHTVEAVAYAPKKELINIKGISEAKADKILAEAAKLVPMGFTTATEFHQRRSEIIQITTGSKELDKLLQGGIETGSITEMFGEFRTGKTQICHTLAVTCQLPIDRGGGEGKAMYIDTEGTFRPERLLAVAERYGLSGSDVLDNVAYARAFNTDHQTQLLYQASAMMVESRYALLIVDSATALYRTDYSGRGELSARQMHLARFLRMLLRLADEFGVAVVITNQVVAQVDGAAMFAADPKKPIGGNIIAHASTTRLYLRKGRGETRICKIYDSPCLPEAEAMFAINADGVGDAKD
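Test system: preformed human Rad51 ssDNA filaments. Compound dosing: single dose, 10 µM final compound. Incubation: filaments 15 min 37 °C, then compound 30 min. Technique: FRET fluorescence dequenching, excitation 485 nm, emission 520 nm. Read-out basis: percent inhibition from fluorescence, normalised to plate control and blank means. Benchmarks: plate controls and plate blanks.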
FLuc act counter: firefly luciferase counter-screen for stimulation assays; ATPlite luciferase biochemical, luminescence, 10 min; 0 = ATP-free wells, 1 = DMSO control; activation factor at 10 µM; 200,000 tested, under 10 active;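 active means luciferase activation factor, scaled between plate controls, of at least 2 with compound at 10 µM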
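Assay system: Luciferase/luciferin detection reagent, cell-free biochemical luciferase assay / Also added: ATP substrate / Schedule: 10 min at ambient temperature / Measured by: luminescence measurement of luciferase light output / Benchmarks: low control with PBS replacing ATP, high control enzyme plus ATP without compound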
The depositor's hits bear a star; . = no result shown. This is a sample that favours compounds with a hit; in the whole collection about 3.9% have one here.

SMILES	STAT1 act	FLuc inhib CS	APP 5'UTR act	NF-kB expr up	Rad51 HR inh	FLuc act counter
Cc1ccc(Nc2nnc(SCC(=O)N(C)C3CCS(=O)(=O)C3)s2)cc1 (centres undefined)	98	76*	6	1.9	12	0.2
O=S1(=O)CCN2N=C(C34CC5CC(CC(C5)C3)C4)SC2=N1	99	-3	-16	1.4	.	1
O=C1c2ccccc2S(=O)(=O)N1CC1CC(c2ccc(Cl)cc2)=NO1 (centres undefined)	139*	50*	100	1.4	.	0.5
Cc1ccc(NC(=O)c2sc3nc[nH]c(=O)c3c2C)c(C)c1	102	2	-9	1.3	0	1
Cc1nc(NC(=S)NC(=O)c2cccs2)ccc1Br	101	58*	68	2.2	.	0.4
O=C(CCN1C(=O)C2CCCCC2C1=O)Nc1nc(-c2ccccc2)cs1 (centres undefined)	.	.	.	.	1	.
Cc1[nH]c2ccc(C(=O)N3CCCCC3)cc2c1C	145*	7	140*	4.2*	5	0.9
Clc1ccc(-c2cn3cccnc3n2)cc1	133*	36	16	2.3	-13	0.6
COc1cccc(-c2cc3nc4c(c(NCC(C)(C)CN(C)C)n3n2)CCCC4)c1	140*	2	103	0.9	31	1
COc1ccc2c(C(=O)CCl)c[nH]c2c1	.	.	.	.	-16	.
CCOC(=O)C1CCCN(CC(=O)Nc2cccc(C(C)=O)c2)C1 (centres undefined)	91	1	0	0.93	8	1
Nc1[nH]n(-c2ccccc2)c(=O)c1N=Nc1ccc2ncsc2c1	.	.	.	.	3	.
Cc1ccc(S(=O)(=O)N(C)c2ccc(OCC(=O)Nc3cccc(-n4cnnn4)c3C)cc2)cc1	.	.	.	.	14	.
C/C(=N/OC(=O)C1CC1)c1cc(-c2ccc(Cl)cc2)no1	136*	10	88	2.5	7	0.9
O=[N+]([O-])c1cc(Cl)ccc1Oc1ccc(-c2nnco2)cc1	90	0	3	.	.	1
O=C(N/N=C/c1ccccc1OC(=O)c1ccc2c(c1)OCO2)c1cccc(F)c1	97	-4	1	1.2	17	1
Cc1cc(C)n2c(SCC(=O)Nc3ccc(F)cc3)nnc2n1	.	.	.	.	-5	.
Cc1sc2nc(SCC(=O)C(C)(C)C)n(Cc3ccco3)c(=O)c2c1C	97	-8	4	2	6	1.1
CC(C)c1ccc(-c2cc(C(=O)NN3CCN(C)CC3)c3ccccc3n2)cc1	115	88*	50	1.1	-25	0.1
COc1ccc(OCc2nc3ccccc3[nH]2)cc1	117	70*	.	4*	-4	0.3
CCCNC(=O)COC(=O)c1cc2c(=O)n3ccccc3nc2s1	106	3	18	1.2	-27	1
O=C(Nc1ccc(Cl)cc1)C1=Cc2ccccc2OC1	143*	17	210*	9.2*	-7	0.8
Cc1ccc(Nc2nc(N)[nH]c(=O)c2N=O)cc1	.	.	.	.	0	.
O=C(Nc1ccncc1)Nc1ccccn1	108	1	-2	0.98	5	1
CCCN(CC(=O)Nc1ccc(Cl)cc1Cl)C(=O)/C=C/c1cc(OC)ccc1OC	101	-6	3	0.88	9	1.1
SMILES	STAT1 act	FLuc inhib CS	APP 5'UTR act	NF-kB expr up	Rad51 HR inh	FLuc act counter
COC(=O)c1ccc(-c2ccc(/C=N/N3C(=O)C4C5C=CC(CC5)C4C3=O)o2)cc1 (centres undefined)	132*	0	58	1.5	-1	1
O=C1/C(=C\c2ccc([N+](=O)[O-])cc2)CCc2ccccc21	100	81*	136*	1.3	.	0.2
Nc1[nH]n(-c2ccccc2)c(=O)c1N=Nc1ccccc1[N+](=O)[O-]	139*	14	90	1.6	2	0.9
Cc1ccc2nc(NC(=O)c3ccc4ncsc4c3)sc2c1	147*	41	172*	4.1*	0	0.6
COc1ccc(-c2coc3cc(OC)cc(OC)c3c2=O)cc1	128	4	27	1.8	-1	1
Cc1ccc(C(=O)CSc2nnc(C(C)C)n2C)cc1C	118	2	15	3.4*	-72	1
C/C(=N\Nc1cccc2cccnc12)c1ccc(N)cc1	111	11	198*	2.3	3	0.9
Cc1cc(C)n(C(CC(=O)O)C(=O)O)n1 (centres undefined)	105	-10	139*	1	2	1.1
Nc1ccc(-c2cc(N)n(-c3ccccc3)n2)cc1	110	4	-7	0.58	-3	1
COc1cccc(-c2cc(C(=O)NC3CCCC3)no2)c1	144*	27	18	4.9*	-1	0.7
N#C/C(=N\Nc1ccc(Br)cc1)C(=N)N1CCOCC1	146*	11	80	3.1	-11	0.9
Cn1c(=O)c2c(nc(SCC(=O)c3ccccc3F)n2C)n(C)c1=O	98	-1	3	1.3	12	1
O=[N+]([O-])c1cccc(N/N=C/c2cccc3ccccc23)c1	100	-10	31	0.9	-7	1.1
O=C(Nc1cccnc1Cl)c1ccc2c(Cl)c3c(nc2c1)CCC3	135*	91*	242*	5.9*	-11	0.1
COc1cc(NC(=O)c2cccc(Cl)c2)ccc1NC(=O)c1cccs1	87	-5	6	0.85	-5	1
COc1cccc(/C=C/C(=O)Nc2ccccc2N2CCOCC2)c1	108	44	9	1.1	-8	0.6
CCSc1ccc(-c2ccc(C)cc2)nn1	98	88*	187*	6.6*	11	0.1
Cc1c(OCc2ccc([N+](=O)[O-])cc2)ccc2c3c(c(=O)oc12)CCC3	108	0	192*	0.87	4	1
O=C1/C(=C/c2ccccc2)CCCc2ccccc21	112	21	71	2.9	-5	0.8
COc1ccc(NC(=O)c2cc(-c3cccc(OC)c3)on2)cc1	112	-2	6	1.2	26	1
Cn1c(=O)c2cc3ccccc3nc2n(C)c1=O	.	.	.	.	7	.
N#C/C(=N\Nc1ccc([N+](=O)[O-])cc1)C(=N)N1CCOCC1	.	.	.	.	-6	.
O=C(Oc1c(CN2CCOCC2)cc(Cl)c2cccnc12)c1ccccc1Br	.	.	.	.	16	.
CN(C)c1ccc(/C=N\NC(=O)c2csnn2)cc1	112	60*	9	3.4*	.	0.4
COCCN=C1NN=C(c2cc(C)n(CC3CCCO3)c2C)CS1 (centres undefined)	96	25	6	0.52	-9	0.8
O=C(/C=C\c1ccc(-c2cccc([N+](=O)[O-])c2)o1)N1CCOCC1	129*	4	18	1	-2	1
C/C(=N\NC(=O)c1c[nH]c2ccccc12)c1ccc2c(c1)OCO2	135*	18	10	0.84	3	0.8
